# Assays:
# [1] = system: Mycobacterium tuberculosis; test: Antimycobacterial activity against Mycobacterium tuberculosis H37Ra ATCC 25177 after 7 days by Alamar Blue assay; format: functional; settings: H37Ra ATCC 25177, 168 h
# Outline: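 Log-phase culture washed and resuspended in supplemented Middlebrook 7H9GC broth, adjusted to McFarland No. 1, then diluted 1:20. Equal volumes of culture and DMSO-prepared compound dilutions were tested in duplicate for 7 days. 10% AlamarBlue was added, with 570/600 nm readings for background and after 24 h reincubation. Blue meant no growth, pink meant growth. MIC was the lowest concentration without visible growth.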
# [2] = system: Mycobacterium avium complex sp.; test: Antimycobacterial activity against Mycobacterium avium complex CIT19/06 clinical isolate after 5 days by Alamar Blue assay; format: functional; settings: CIT19/06, 120 h
# Mycobacterium avium = test: Antimycobacterial activity against Mycobacterium avium subsp. paratuberculosis CIT03 clinical isolate after 11 days by Alamar Blue assay; format: functional; settings: CIT03, 264 h
# HEK293 = test: Cytotoxicity against human HEK293 cells; format: cell-based
SMILES,MIC [1] [µg/mL],MIC [2] [µg/mL],MIC (Mycobacterium avium) [µg/mL],IC50 (HEK293) [µg/mL]
COc1cc(NC(C)CCCNC(=O)Nc2ccc(Br)cc2)c2ncccc2c1 (stereo not drawn),8,16,16,200
COc1cc(NC(C)CCCNC(=O)Nc2ccc(C(F)(F)F)cc2)c2ncccc2c1 (stereo not drawn),4,16,8,200

# — ChEMBL document CHEMBL4251591, “Primaquine hybrids as promising antimycobacterial and antimalarial agents” (Eur J Med Chem, 2018)
